EBI2 block: EBI2 (human) antagonism; 360,000 tested, 0.81% active; EBI2 beta-arrestin recruitment, luminescence, 7a,25-OHC stimulated; inhibition, % at 5 µM; AID 651636; P32249; in the data active = inhibition above about 38%;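 note: enzyme fragment complementation signal reports receptor beta-arrestin coupling in cells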
APJ antagonist: APJ receptor antagonism. 330,000 tested, 0.32% active. P35414. AID 2521. inhibition, % at 20 µM. CHO-K1 APJ beta-arrestin complementation, luminescence;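 active = inhibition above about 40% at 20 µM, limit read from the data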;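 note: cells challenged with 10 nM apelin-13 agonist together with compound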
CCR6 antag: CCR6 (human) receptor antagonism; CHO-K1 CCR6 PathHunter beta-arrestin, luminescence, CCL20-stimulated; inhibition, % at 20 µM; 340,000 tested, 0.49% active;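 active = compounds whose inhibition of the agonist-driven luminescence signal at 20 µM reaches about 50%, limit read from the data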;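 note: cells stimulated with CCL20 at 14 nM final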
Target sequence (P51684 whole entry, looked up): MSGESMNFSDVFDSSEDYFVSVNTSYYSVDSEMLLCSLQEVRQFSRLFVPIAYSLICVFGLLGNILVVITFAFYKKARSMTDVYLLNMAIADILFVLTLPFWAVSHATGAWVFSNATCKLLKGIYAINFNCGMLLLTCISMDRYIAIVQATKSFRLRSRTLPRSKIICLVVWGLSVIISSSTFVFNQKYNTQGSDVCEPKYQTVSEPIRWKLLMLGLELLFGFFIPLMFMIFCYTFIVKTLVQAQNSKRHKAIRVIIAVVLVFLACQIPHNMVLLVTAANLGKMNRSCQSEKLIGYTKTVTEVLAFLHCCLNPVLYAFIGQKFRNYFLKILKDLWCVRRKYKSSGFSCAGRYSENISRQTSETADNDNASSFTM
CXCR6 block: blocks human CXCR6 beta-arrestin recruitment | O00574 | CHO-K1 PathHunter CXCR6 beta-arrestin, luminescence | inhibition, % at 20 µM | 360,000 tested, 0.36% active; in the data active = inhibition above about 34%, passing the limit was not always enough;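 note: antagonist mode with CXCL16 agonist at 10 nM final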
Target sequence (O00574 whole entry, looked up): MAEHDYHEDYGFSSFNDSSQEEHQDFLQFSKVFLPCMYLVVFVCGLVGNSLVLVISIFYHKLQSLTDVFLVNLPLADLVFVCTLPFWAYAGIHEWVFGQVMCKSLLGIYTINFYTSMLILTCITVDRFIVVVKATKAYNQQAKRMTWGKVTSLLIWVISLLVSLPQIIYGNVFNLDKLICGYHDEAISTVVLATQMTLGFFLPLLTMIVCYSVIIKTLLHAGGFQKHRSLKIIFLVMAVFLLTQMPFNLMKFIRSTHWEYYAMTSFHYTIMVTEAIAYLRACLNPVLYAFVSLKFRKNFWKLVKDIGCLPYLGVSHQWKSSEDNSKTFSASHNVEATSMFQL
APJ ag: APJ receptor agonism; P35414; CHO-K1 APJ PathHunter beta-arrestin, luminescence; 0% DMSO wells, 100% apelin; activation, % at 20 µM; 330,000 tested, 0.11% active; AID 2520;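 active = activation more than six SD over the plate average, tested at 20 µM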
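Incubation: overnight seeding, 90 min compound at 25 °C, 1 h detection; test system: PathHunter CHO-K1 APJ (AGTRL-1) beta-arrestin reporter cells; amount: 1000 cells/well; doses: one dose, 20 µM compound, 1% DMSO; measured by: beta-gal luminescence; measure: agonist-driven arrestin binding to APJ; benchmarks: negative DMSO alone, positive Apelin-13 at 10 nM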
B2AR ag: activates human beta-2 adrenergic receptor causing internalization | Am2.2-beta2AR cells, FAP receptor internalization, flow cytometry | response, % (test concentration not listed) | 340,000 tested, 0.43% active;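 active = response above a set limit, near 3 SD of response in nonfluorescent compounds, cut at about 42% in these data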
EBI2 antag conf: confirmation of human EBI2 receptor antagonists. shares compounds with EBI2 block. EBI2 beta-arrestin luminescence, 7a,25-OHC antagonism. inhibition, % at 5 µM. 2,400 tested, 29% active;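 active = inhibition of at least 50%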
EBI2 agonist: activates EBI2, counter-screen for EBI2 antagonists. activation, % at 5 µM. shares compounds with EBI2 block. EBI2-expressing cells, agonist mode, luminescence, 60 min; 0% vehicle, 100% 7α,25-dihydroxycholesterol control. 2,400 tested, under 10 active;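 active = activation of at least 50%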
bGal cs: counter-screen for EBI2 antagonists: E. coli beta-galactosidase inhibition; shares compounds with EBI2 block; purified beta-galactosidase, luminescent Galacton Star, 15 min; inhibition, % at 5 µM; 2,400 tested, 1% active;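 active = replicate-average signal at least 3 plate SD below neutral wells, shown as high inhibition, flagging enzyme-inhibiting false positives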;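 note: higher means stronger loss of beta-gal luminescence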
Each line names hits and unclear results; the compound was inactive in the other large screens (follow-up assays come after a bar, where shown). Most compounds without a hit are left out; they make up all but 1.8% or so of the library.

CCOC(=O)c1c(NC(=O)CN2C(=O)c3ccccc3C2=O)sc(Cc2ccc3c(c2)OCO3)c1C	EBI2 block 65 | EBI2 antag conf inactive | EBI2 agonist inactive | bGal cs inactive
CCCNC(=O)C1(C)CCCN(C(=O)c2ccc3snnc3c2)C1 (configuration not stated)	none (no result: APJ antagonist, CCR6 antag, APJ ag, B2AR ag)
Cn1cccc1Cc1nnc(SCC(=O)N2CCc3ccccc32)n1CCc1ccccc1	EBI2 block 68 | EBI2 antag conf inactive | EBI2 agonist inactive | bGal cs inactive
COc1ccc([N+](=O)[O-])cc1NC(=O)c1ccc(C)o1	none
CCCCOC(=O)Nc1nnc(/C=C/c2ccc(OC)cc2)s1	EBI2 block 54.8 | EBI2 antag conf inactive | EBI2 agonist inactive | bGal cs inactive
Cn1c(Cc2ccccc2)nc(=O)c2ccccc21	none (no result: APJ antagonist, CCR6 antag, APJ ag, B2AR ag)
COc1ccc(S(=O)(=O)N2CCN(C(=O)CC(C)C)CC2)cc1	none
O=C(O)c1ccc(Cn2cnc3c(=O)[nH]cnc32)cc1	none (no result: APJ antagonist, APJ ag)
COc1ccccc1C(C)NC(=O)c1ccccc1SCC(=O)N1CCCC1 (configuration not stated)	none
COc1ccc(CCC(=O)N2CCN(S(=O)(=O)c3ccc(OC(F)(F)F)cc3)CC2)cc1	EBI2 block 54 | EBI2 antag conf inactive | EBI2 agonist inactive | bGal cs inactive
CNCCNC[C@H](Cc1cccc2ccccc12)NCCc1ccccc1	none
COc1ccc(CCNC(=S)N2CCN(S(=O)(=O)c3ccc(C)cc3)CC2)cc1	EBI2 block 52 | EBI2 antag conf inactive | EBI2 agonist inactive | bGal cs inactive
Cc1ccc(CNC(=O)C2CCN(S(=O)(=O)c3cccs3)CC2)cc1	EBI2 block 60 | EBI2 antag conf 51 | EBI2 agonist inactive | bGal cs inactive
CCOC(=O)[C@]12CCCC=C1N(Cc1cccc3ccccc13)C(=O)[C@H](CC(=O)N1CCN(C(=O)C3CC3)CC1)C2	none (no result: APJ antagonist, CCR6 antag, APJ ag, B2AR ag)
CN(C)c1ccc(-c2noc(C3CCN(C(=O)Nc4ccc(Cl)cc4)CC3)n2)cc1	EBI2 block 82 | EBI2 antag conf 57 | EBI2 agonist inactive | bGal cs inactive
O=C(NCc1ccc(F)cc1)C1CCN(S(=O)(=O)N2CCC3(CC2)OCCO3)CC1	none
COc1cc(/C=C2\N=C(C)OC2=O)cc(OC)c1OC	none
Cc1ccc(C)c(S(=O)(=O)N2CCN(C(=O)CSc3ccccc3)CC2)c1	EBI2 block 57.0 | EBI2 antag conf 61.6 | EBI2 agonist inactive | bGal cs inactive
COc1ccc(NC(=S)N2CCC(c3ccc(C)cc3)C2)cc1 (configuration not stated)	EBI2 block 46 | EBI2 antag conf inactive | EBI2 agonist inactive | bGal cs inactive
COC(=O)c1cc(=O)n(Cc2ccc3c(c2)OCO3)c(=Nc2ccc(F)cc2)s1	EBI2 block 66 | EBI2 antag conf inactive | EBI2 agonist inactive | bGal cs inactive
O=C(OCc1ccccc1)N1C=CCC[C@@H]1c1c(Cl)cccc1Br	none (no result: APJ antagonist, CCR6 antag, APJ ag, B2AR ag)
O=C(OC1CC2CC1[C@H]1CCCCN1C2=O)N1CCN(C(=O)c2ccccc2)CC1 (some centres not stated)	none (no result: APJ antagonist, CCR6 antag, APJ ag, B2AR ag)
Cc1cccc(C)c1-n1nnnc1C(c1ccnc2ccccc12)N1CCN(C(=O)OCc2ccccc2)CC1 (configuration not stated)	EBI2 block 41 (no result: APJ antagonist, CCR6 antag, APJ ag, B2AR ag) | EBI2 antag conf inactive | EBI2 agonist inactive | bGal cs inactive
CC(=O)c1nn(-c2ccc(Cl)cc2)cc1C(=O)c1ccccc1	EBI2 block 45.9 | EBI2 antag conf inactive | EBI2 agonist inactive | bGal cs inactive
CC(=O)c1cccc(OCC(=O)Nc2ccccc2N2CCOCC2)c1	none
COc1ccc(-c2cc3nc(-c4ccccc4)cc(N4CCCC(O)C4)n3n2)cc1 (configuration not stated)	EBI2 block 66.2 | EBI2 antag conf 55.1 | EBI2 agonist inactive | bGal cs inactive
O=C(OCc1nnc(-c2ccc([N+](=O)[O-])cc2)o1)C1CCN(C(=O)c2ccc(Cl)cc2)CC1	EBI2 block 50 | EBI2 antag conf inactive | EBI2 agonist inactive | bGal cs inactive
COC(=O)c1ccc(NC(=O)c2ccc3c(c2)C(=O)N(C)C3=O)cc1	none
COc1ccc(CNC(=O)N2CCN(S(=O)(=O)c3ccccc3F)CC2)cc1	none
CC(OC(=O)c1ccc2ncsc2c1)C(=O)Nc1cccc(Cl)c1 (configuration not stated)	none
COc1ccc(-c2cc3nc(-c4ccccc4)cc(N4CCC(O)CC4)n3n2)cc1	EBI2 block 63.9 | EBI2 antag conf 55.7 | EBI2 agonist inactive | bGal cs inactive
COc1cccc(OCCNc2cc(N3CCOCC3)ccc2[N+](=O)[O-])c1	EBI2 block 44 | EBI2 antag conf inactive | EBI2 agonist inactive | bGal cs inactive
COc1ccc(-n2c(Cc3cccn3C)nnc2SCC(=O)N2CCCC2)cc1	none
CC1OC(CCc2cccc(Cl)c2)Cc2[nH]c(=S)[nH]c(=O)c21 (configuration not stated)	none (no result: APJ antagonist, CCR6 antag, APJ ag, B2AR ag)
CCC1(c2ccc(F)cc2)NC(=O)N(CC(=O)N2CCN(S(=O)(=O)c3ccc(C)cc3C)CC2)C1=O (configuration not stated)	none (no result: APJ antagonist, APJ ag)
COc1ccc(-n2c(Cc3cccn3C)nnc2SCC(=O)N2CCCc3ccccc32)cc1	EBI2 block 38 | EBI2 antag conf inactive | EBI2 agonist inactive | bGal cs inactive
Cc1cccc(C)c1-n1nnnc1C1(C)CCC(=O)N1CCc1ccc(O)cc1 (configuration not stated)	none (no result: APJ antagonist, CCR6 antag, APJ ag, B2AR ag)
CC1(C)CC[C@]2(CO)CC[C@]3(C)C(=CCC4[C@@]5(C)CC[C@H](O)[C@@](C)(CO)C5CC[C@]43C)[C@@H]2C1 (some centres not stated)	none
O=C(c1cc(=O)c2ccccc2o1)N1CCN(c2cccc(Cl)c2)CC1	EBI2 block 51 | EBI2 antag conf inactive | EBI2 agonist inactive | bGal cs inactive
CCC1(C(N)=O)CC2C=CC1C2 (configuration not stated)	none (no result: APJ antagonist, APJ ag)
COc1ccc(Cl)c(-c2cc(C(=O)Nc3ccccc3)[nH]n2)c1	none (no result: APJ antagonist, CCR6 antag, APJ ag, B2AR ag)
CC(NC(=O)CN(c1cccc(C(F)(F)F)c1)S(=O)(=O)c1ccc(Cl)c([N+](=O)[O-])c1)c1ccccc1 (configuration not stated)	EBI2 block 48 | EBI2 antag conf inactive | EBI2 agonist inactive | bGal cs inactive
